Compound activity (PubChem BioAssay)
MrgX1 PAM: human MrgX1 positive allosteric modulation, primary screen; Q96LB2; MrgX1-HEK293, Fluo-4 calcium flux, FDSS; active compounds read high; B-score at 10 µM; 0.63% of 310,000 active;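 active = plate-corrected calcium response at least 3 library SD above typical, normal starting fluorescence, not activating the receptor alone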;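 note: compound read alongside a low EC10 to EC30 dose of BAM8-22 agonist; peak minus trough fluorescence over baseline measured at the second addition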
Target sequence (Q96LB2 whole entry, looked up): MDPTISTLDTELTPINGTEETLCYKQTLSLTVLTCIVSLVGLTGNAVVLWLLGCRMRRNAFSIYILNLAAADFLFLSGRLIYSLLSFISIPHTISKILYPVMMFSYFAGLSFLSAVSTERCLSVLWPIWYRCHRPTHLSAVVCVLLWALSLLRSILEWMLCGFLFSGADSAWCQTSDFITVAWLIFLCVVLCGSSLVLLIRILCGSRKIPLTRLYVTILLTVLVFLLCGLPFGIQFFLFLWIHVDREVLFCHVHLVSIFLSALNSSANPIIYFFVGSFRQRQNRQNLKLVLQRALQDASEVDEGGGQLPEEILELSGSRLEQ
MrgX1 antag: antagonists of human MrgX1 receptor; B-score at 10 µM; MRGX1-HEK293 calcium flux, Fluo-4, BAM8-22 antagonism; active compounds read low; AID 588676; Q96LB2; 1.3% of 310,000 active;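 active = calcium-response B-score plate-corrected more than 3 library SD below zero, starting fluorescence within 5 deviations, no agonist response on first addition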;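 note: peak minus trough fluorescence over baseline after final BAM8-22 challenge near maximal dose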
RGS4 act: RGS4 potentiation or activation; HEK293 M3R/inducible RGS4, carbachol calcium flux Fluo4; active compounds read low; 0.92% of 310,000 active; AID 463111; B-score at 10 µM;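 active = B-score of the integrated calcium signal more than 4 SD below the library mean, with starting fluorescence not abnormally high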;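 note: negative B-score means reduced calcium response which marks RGS4 activation or potentiation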
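Assay system: Inducible-RGS4 HEK293 cells carrying M3 receptor | Schedule: Compound preincubation 20 min at room temperature before agonist | Signal: Kinetic calcium fluorescence imaging with Fluo4-AM dye, 2 µM | Read-out basis: B score from integrated fluorescence ratio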
RGS4 inh: human RGS4 inhibition. HEK293 M3R/RGS4 inducible, Fluo-4 calcium flux; active compounds read high; triggered by carbachol at its EC20. AID 463165. 0.45% of 310,000 active. B-score at 10 µM;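 active = B-score, a plate-corrected calcium signal, over three deviations above library mean, with baseline fluorescence within five deviations of library mean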;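 note: RGS4 expression induced by doxycycline in cells with stable M3 receptor; B-score is computed from the integrated fluorescence ratio over baseline after carbachol; higher B-score means a larger calcium signal and so more RGS4 inhibition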
Target sequence (P49798 whole entry, looked up): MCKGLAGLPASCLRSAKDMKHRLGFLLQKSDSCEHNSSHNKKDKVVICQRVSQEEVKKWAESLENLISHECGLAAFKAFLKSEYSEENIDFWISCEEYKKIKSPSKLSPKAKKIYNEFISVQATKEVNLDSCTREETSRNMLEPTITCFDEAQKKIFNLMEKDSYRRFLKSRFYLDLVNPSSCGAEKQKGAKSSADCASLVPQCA
MrgX1 agonist: activates human MrgX1 receptor signaling; Q96LB2; MrgX1-HEK293 cells, Fluo-4 calcium fluorescence, agonist mode; active compounds read high; B-score at 10 µM; 0.44% of 310,000 active; AID 588627;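 active = calcium response B-score plate-corrected fluorescence ratio at least 3 library SD, with starting fluorescence B-score inside 5 SD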
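Test system: HEK293 cells stably expressing human MrgX1 receptor; Input: fifteen thousand cells per well; Dosing: compound delivered in addition one of three; Schedule: overnight seeding, then 1 h dark dye loading; Technique: Fluo-4 NW calcium fluorescence; Measure: B-scored fluorescence response ratio; Controls: positive and negative controls per plate.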
* hit, by the source's call; i = inactive; . = no result shown. Rows were chosen to be rich in hits. Some 3.5% of all compounds tested hit in one or more screens of this group.

SMILES	MrgX1 PAM	MrgX1 antag	RGS4 act	RGS4 inh	MrgX1 agonist
CCCn1nc(C(=O)NNC(=O)c2cccc(S(=O)(=O)NC(C)C)c2)c2ccccc2c1=O	i	i	i	i	i
Cc1ccc(-c2nnc(CN3CCCCC3C)o2)cc1 (stereo not drawn)	i	i	i	i	i
CCN(C(=O)COC(=O)/C(C#N)=C/c1ccc(OC)cc1)C1CCS(=O)(=O)C1 (stereo not drawn)	i	i	i	i	i
Cc1c(C(=O)O)cccc1-c1ccc(/C=N/Nc2ccc(Br)cc2)o1	i	i	i	i	i
O=S(=O)(c1ccccc1)N1CCN(C(=S)Nc2ccccc2Cl)CC1	i	i	i	i	i
COc1ccc(OCC(=O)NNC(=O)c2cccs2)cc1	i	i	i	i	i
CCC(C)NCCCCOc1cc(C)cc(C(C)C)c1 (stereo not drawn)	i	i	-7.3*	i	i
COc1ccc(CC2=CC(=O)c3ccccc3C2=O)cc1	i	i	i	6.2*	i
OC1(C#CCN2CCCC2)c2ccccc2-c2ccccc21	i	i	-7*	i	i
C=C(CC1([C@@H](NP(=O)(c2ccccc2)c2ccccc2)[C@H]2C[C@@H]2CCCC)CC1)c1ccccc1	i	-4.8*	i	i	i
COc1ccc(NC(=O)CN(C)C(=O)c2cc(-c3ccncc3)nc3ccccc23)cc1	i	i	i	i	i
Cc1cccc(C(=O)Nc2scc(CC(C)C)c2C(=O)O)c1	i	i	i	i	i
CCOc1ccc(S(=O)(=O)NCCC(=O)N(C)CC(=O)Nc2ccc(N3CCOCC3)cc2)cc1	i	i	i	i	i
CCOC(=O)[C@@H]1[C@H]2COc3ccc(Br)cc3[C@@H]2N2C(=O)N(c3ccc(OC)cc3)C(=O)[C@]12C	i	i	i	i	i
CCOc1ccc(CCNC(=O)c2ccc3c(=O)[nH]c4c(C(=O)NC(C)C)sc(=S)n4c3c2)cc1	i	-9.2*	i	i	i
Cc1ccc(CSCCNC(=O)CN(c2cccc([N+](=O)[O-])c2)S(C)(=O)=O)cc1	9.9*	i	i	i	i
COc1cc(NC(=O)COC(=O)[C@@H]2CCCN2S(=O)(=O)c2ccc(Cl)cc2)cc(OC)c1OC	8.9*	i	.	.	i
CC(/C=N/n1c(-c2ccco2)n[nH]c1=S)=C\c1ccco1	i	-5.9*	i	i	i
CC(c1ccccc1)C1CC(=O)N(Cc2ccco2)C1=O (stereo not drawn)	i	i	i	i	i
COc1ccccc1NS(=O)(=O)c1cc([N+](=O)[O-])ccc1N/N=C/c1sc(N2CCOCC2)nc1-c1ccccc1	i	-8*	i	i	i
O=C(OCCN1CCCCC1)c1ccccc1Br	i	i	i	i	i
CC1(C)CC(=O)C(C(C2=C(O)CC(C)(C)CC2=O)c2cccc(O)c2)C(=O)C1 (stereo not drawn)	i	i	.	.	i
Cc1ccc(C(=O)Nc2c(N)nc(SCC(=O)Nc3cc(C)on3)[nH]c2=O)cc1	i	-6.4*	i	i	i
CC(C)c1[nH]nc2c1C(Cc1ccccc1)C(C#N)=C(N)O2 (stereo not drawn)	i	i	-7.6*	i	i
CCN(CC)CCOC(=O)C1c2ccccc2Oc2ccccc21	i	i	-11*	i	i
SMILES	MrgX1 PAM	MrgX1 antag	RGS4 act	RGS4 inh	MrgX1 agonist
O=[N+]([O-])c1ccc(NC(=S)NCCc2ccccc2)cc1	i	-4.9*	i	i	i
CC1(C)CC(=O)C2=C(C1)OC1OC(=O)CC21C (stereo not drawn)	i	i	i	i	i
Cc1cc(C)c2sc(N(CCCN(C)C)C(=O)c3ccc(S(=O)(=O)N4CCc5ccccc5C4)cc3)nc2c1	i	-7.5*	i	i	i
CN1C(=O)C(O)(CC(=O)c2ccc(F)cc2)c2cc(Br)ccc21 (stereo not drawn)	i	-5.1*	i	i	i
CCOc1cc(/C=N/N=C/c2ccc(O)c(OCC)c2)ccc1O	i	i	i	i	i
CC(=O)Cc1nsc(NC(=O)c2ccc(-c3ccc(Cl)cc3Cl)o2)n1	i	i	i	i	i
CN(C)c1ccc(NC(=O)C2CCCN(S(=O)(=O)c3ccccc3)C2)cc1 (stereo not drawn)	i	i	i	i	i
CC(CN1CCN(C)CC1)OC(=O)c1cccc(F)c1 (stereo not drawn)	i	i	i	i	i
COc1ccc(OC)c(/C=C2\Oc3cc(OCC(=O)N4CC(O)C[C@H]4C(=O)O)ccc3C2=O)c1 (stereo partly drawn)	14*	i	i	i	i
CC(C)(C)C(=O)NC(=S)NNC(=O)c1ccc(-c2ccccc2)cc1	i	i	-7.5*	i	179*
O=[N+]([O-])c1ccc(O)c(-c2cc(C(F)(F)F)nc(-c3ccccc3)n2)c1	i	-5.6*	i	i	i
CCOc1ccc(N(CC(=O)NCc2ccc(F)cc2)C(=O)c2snc(C(N)=O)c2N)cc1	i	i	i	i	i
O=C1ON=C(c2ccc(Cl)cc2)/C1=C/c1ccc(O)cc1	i	i	i	i	34*
CC1=CC(=O)C(C(C)=Nc2ccccc2Cl)C(=O)O1 (stereo not drawn)	i	i	i	i	i
Cc1cc(/C=C2/SC(=O)N(CC(=O)N3CCOCC3)C2=O)c(C)n1-c1ccccc1F	i	i	i	i	i
C/C(=C\C(=O)c1ccc(Cl)cc1)Nc1ccc(Br)cc1	i	i	i	i	i
CCOC(=O)N1CCN(/C=C(\C#N)c2nc3ccccc3s2)CC1	i	-7.1*	i	i	i
CC1(C)CC(NC(=O)c2ccc(-c3ccc([N+](=O)[O-])cc3)o2)CC(C)(C)N1	i	i	i	i	i
Cc1ccc(C(=O)Sc2cccccc2=O)cc1	i	i	i	i	49*
CC1CCCN(CCOCCOc2ccc(Br)cc2Cl)C1 (stereo not drawn)	i	i	-7.5*	i	i
CCOc1ccc(S(=O)(=O)N2CCC(C(=O)N3CCN(c4ccccc4F)CC3)CC2)cc1C	i	i	-7.2*	i	i
CC(C#N)(Cc1ccccc1)Nc1ccccc1 (stereo not drawn)	i	i	i	i	i
O=C(N/N=C/c1ccc(OC(=O)c2ccccc2Cl)cc1)c1cc(O)cc(O)c1	i	i	-7.6*	i	i
CCN1C(=O)/C(=C/C=C2/CCCN2C)OC1=S	i	i	i	i	27*
